The source of these data is ChEMBL document CHEMBL4699493, “Development of Bis-cyclic Imidazolidine-4-one Derivatives as Potent Antibacterial Agents” (J Med Chem, 2020).

Molecules are shown by their SMILES. Values after ≈ are worked out from the molar mass of the structure shown. Active and inactive are the calls of the source. No cut-off for these calls is given here. A value given as a limit tells only on which side of the number the result lay.

The subject of data set [1] is Staphylococcus aureus. Kind of data set: Bactericidal activity against methicillin-resistant Staphylococcus aureus ATCC 33591 at 24 to 48 microg/ml measured upto 60 mins by time kill assay. Format: functional, organism-based. The note with it: dose microg/ml 24-48, time min <=60. In short, it runs like this:
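Mid-log MRSA (overnight culture in TSB at 37 °C with shaking, then 6 h subculture) at 10^6 CFU/mL was exposed to 6, 12, 24 or 48 μg/mL at 37 °C for 10, 30, 60 and 120 min. Samples were diluted 10^2-fold, plated on TSB agar, incubated 20 h at 37 °C, and colonies counted. Untreated control; three repeats.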

Data set [2] relates to Cell membrane. The experiment in a line: Induction of cell membrane depolarization in Escherichia coli ATCC 25922 assessed as increase in fluorescence intensity measured after 30 mins by DiSC3 staining based fluorescence spectroscopic technique. Format: subcellular. The essentials: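 Mid-log E. coli washed in 5 mM HEPES/5 mM glucose and resuspended in HEPES/glucose/100 mM KCl to OD600 about 0.05. DiSC3(5) added (8 μL of a 10 μM solution per 200 μL). Fluorescence (ex 622 nm, em 670 nm) read at room temperature for 30 min, then compound added at 0.5, 1, 2 and 4 × MIC and monitoring continued. Controls: untreated and 1% Triton X-100. Three repeats in duplicate.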

For data set [3], the system named is Staphylococcus epidermidis. The experiment in a line: Antibacterial activity against methicillin-resistant Staphylococcus epidermidis RP62A in presence of monovalent Na+ and K+. The class given is functional. The essentials:
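MIC set up as in the standard broth microdilution (log-phase inoculum at 10^6 CFU/mL, complete growth inhibition end point). The medium was TSB dissolved in 1× PBS (7.5 g per 250 mL) and autoclaved, supplying Na+ and K+.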

The subject of data set [4] is Staphylococcus epidermidis. The experiment in a line: Antibacterial activity against methicillin-resistant Staphylococcus epidermidis RP62A in presence of divalent Ca2+. Format: functional. In short, it runs like this:
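MIC set up as in the standard TSB broth microdilution (log-phase inoculum at 10^6 CFU/mL, complete growth inhibition end point). The medium was TSB prepared in DI water with CaCl2 added to 2 mM.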

Data set [5] deals with Klebsiella pneumoniae. Kind of data set: Antibacterial activity against Klebsiella pneumoniae ATCC 13383 in presence of divalent Ca2+. The class given is functional. The essentials:
(§1)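 MIC by the standard TSB broth dilution method, in TSB made with DI water and supplemented with CaCl2 to 2 mM. Inoculum of log-phase bacteria at 10^6 CFU/mL. MIC = lowest concentration completely inhibiting growth.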

In data set [6] the test system is Escherichia coli. The experiment in a line: Antibacterial activity against Escherichia coli ATCC 25922 in presence of monovalent Na+ and K+. The class given is functional. In short, it runs like this: (§2)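 MIC by the standard broth dilution method, in medium made by dissolving TSB powder in 1× PBS (7.5 g per 250 mL), autoclaved, to supply Na+ and K+. Inoculum of log-phase bacteria at 10^6 CFU/mL. MIC = lowest concentration completely inhibiting growth.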

In data set [7] the test system is HeLa. The experiment in a line: Cytotoxicity against human HeLa cells after 24 hrs by MTT assay. The class given is cell-based. In short, it runs like this:
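HeLa cells seeded at 5 × 10^3 cells/well, attached 24 h at 37 °C, 5% CO2, then exposed to a range of compound concentrations in growth medium for 24 h. Viability read with CCK-8 reagent, absorbance at 490 nm after 1 h. Triplicate wells, three repeats.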

Data set [8] in a line: Selectivity ratio of IC50 for cytotoxicity against human HeLa cells to MIC for methicillin-resistant Staphylococcus aureus. The class given is toxicity, cell-based. In short, it runs like this:
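HeLa cells were seeded at 5×10^3/well and allowed to attach for 24 h (37 °C, 5% CO2). They were then exposed 24 h to a range of compound concentrations in growth medium. Viability was read by CCK-8 (1 h, absorbance 490 nm). Triplicate wells, three repeats. IC50 was divided by the MRSA MIC.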

In data set [9] the test system is Escherichia coli. The experiment in a line: Antibacterial activity against Escherichia coli ATCC 25922 in presence of divalent Ca2+. Format: functional. The essentials: as §1
Data set [10] has as its system Cell membrane. The experiment in a line: Induction of inner membrane permeabilization in methicillin-resistant Staphylococcus aureus ATCC 33591 at 2 times MIC measured for 12 mins by propidium iodide staining based fluorescence microscopic analysis. Format: functional, subcellular. The essentials: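 Mid-log cells were washed in 5 mM HEPES/5 mM glucose and set at 10^6 CFU/mL, then mixed with PI (10 μM stock). Baseline fluorescence (ex 535/em 617 nm) was read about 8 min at 2-min intervals. Compound was then added and reading continued for 12 min. Water-only negative control; three repeats.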

A short description of data set [11]: Selectivity ratio of HC50 for hemolytic activity against mouse RBC to MIC for methicillin-resistant Staphylococcus aureus. The class given is toxicity. The note with it: mouse red blood cells (erythrocytes). The essentials: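 Mouse RBCs were washed three times in PBS and diluted in 20 volumes of PBS. They were mixed with compound 2-fold serially diluted from 1 mg/mL in PBS, incubated 1 h at 37 °C, then centrifuged; supernatant read at A540. % hemolysis was calculated against PBS (0%) and 2% Triton (100%). Done ≥3 times in duplicate. HC50 was divided by the MRSA MIC.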

In data set [12] the test system is Klebsiella pneumoniae. Kind of data set: Antibacterial activity against Klebsiella pneumoniae ATCC 13383 in presence of monovalent Na+ and K+. Format: functional. The essentials:
as §2

In data set [13] the test system is Escherichia coli. Kind of data set: Antibacterial activity against Escherichia coli ATCC 25922. Format: functional. In short, it runs like this:
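Broth microdilution in TSB. Stocks at 5 mg/mL in DMSO diluted with TSB to 100 μg/mL, then serially diluted; highest test concentration 25 μg/mL. Bacteria grown 16 h, subcultured 6 h to log phase, adjusted to 10^6 CFU/mL by OD600. MIC = lowest concentration giving complete growth inhibition. At least three repeats, each in duplicate.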

Data set [14] deals with Cell membrane. Kind of data set: Induction of cell membrane disruption in methicillin-resistant Staphylococcus aureus ATCC 33591 at 2 times MIC after 2 hrs by transmission electron microscopic analysis. The class given is subcellular. In short, it runs like this: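 Bacteria at 10^6 CFU/mL were treated at 2× MIC for 2 h at 37 °C, pelleted, washed three times in PBS and resuspended in deionized water. Samples were dropped on grids, blotted, dried under vacuum at 50 °C for 30 s, then imaged by TEM. Untreated control.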

For data set [15], the system named is Escherichia coli. Kind of data set: Antibiofilm activity against Escherichia coli ATCC 25922 assessed as reduction in biofilm formation at 3 ug/ml measured after 2 days by crystal violet staining based assay. The following applies: ATCC 25922, 48 h, time 2 day. The class given is functional. The essentials:
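Mid-log E. coli (overnight culture, then 6 h subculture at 37 °C) set up with compound in TSB as in the MIC assay and incubated 2 days. Wells washed with DI water, stained with 0.1% crystal violet for 15 min, washed, dried, and dye solubilized in 30% acetic acid for 15 min. OD595 normalized to untreated control. Ciprofloxacin as comparator. Triplicate, mean ± STDEV.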

The test system of data set [16] is Staphylococcus epidermidis. The experiment in a line: Antibacterial activity against methicillin-resistant Staphylococcus epidermidis RP62A. Format: functional. The essentials:
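Broth microdilution in TSB. Strains were grown 16 h, subcultured 6 h to log phase, then diluted to 10^6 CFU/mL by OD600. Compound came from a 5 mg/mL DMSO stock diluted in TSB and serially diluted, top final concentration 25 μg/mL. MIC was the lowest concentration giving complete growth inhibition. Done ≥3 times in duplicate.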

As a reminder, the MIC is the lowest concentration found to suppress growth. As usually defined, the IC50 is the concentration needed to halve the response being measured. Read a high IC50 as lower potency. As a reminder, the inhibition is the percentage by which the read-out fell short of the control. For `CCCCCCCCCC(=O)N[C@@H](CCCCN)CN1CC(=O)N(c2ccc(N3CN(C[C@H](CCCCN)NC(=O)CCCCCCCCC)CC3=O)cc2)C1`, the outcome in [1], in data set [10] and in data set [14] was Active. For the same molecule, in data set [2], the Activity result was “Dose-dependent effect”. Further, the MIC in [3] turned out to be 7 µg/mL; in data set [4], 2 µg/mL; in data set [5], 5 µg/mL; in [6], 5 µg/mL; in data set [9], 7 µg/mL; in [12], 7 µg/mL. Further, the minimum inhibitory concentration (MIC) in data set [13] and in data set [16] was 5 µg/mL (≈ 6.38 µM) each time. In data set [7], this molecule returned an IC50 of 74.8 µg/mL (≈ 95.5 µM). Further, the selectivity ratio is greater than 38 in data set [8] and greater than 125 in data set [11]. In data set [15], the inhibition at 3 µg/mL is greater than 50%.
